Assay [1] concerns Colletotrichum gloeosporioides. Nature of the assay: Antifungal activity against Colletotrichum gloeosporioides assessed as size of growth inhibitory zone at concentration of 2 mM in volume of 10 ul of acetone measured after 4 days by TLC based direct bioautography assay. Type of assay: functional. Summed up: (§1)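 Direct TLC bioautography on silica plates, dose–response from 2 to 12 µL of a 2 mM solution spotted per plate. Benomyl, cyprodinil, azoxystrobin and captan served as standards at 2 µL of 2 mM in ethanol. Inhibitory zone size was measured 4 days after treatment. Experiments were repeated multiple times, and mean zones were compared by ANOVA with Fisher's protected LSD (P 0.05).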

Assay [2] relates to Colletotrichum gloeosporioides. Description: Antifungal activity against Colletotrichum gloeosporioides assessed as size of growth inhibitory zone at concentration of 2 mM in volume of 8 ul of acetone measured after 4 days by TLC based direct bioautography assay. Type of assay: functional. Summed up:
as §1

For assay [3], the system named is Colletotrichum gloeosporioides. Nature of the assay: Antifungal activity against Colletotrichum gloeosporioides assessed as size of growth inhibitory zone at concentration of 2 mM in volume of 6 ul of acetone measured after 4 days by TLC based direct bioautography assay. Type of assay: functional. In a few lines:
as §1

Assay [4] deals with Colletotrichum gloeosporioides. Description: Antifungal activity against Colletotrichum gloeosporioides assessed as size of growth inhibitory zone at concentration of 2 mM in volume of 2 ul of acetone measured after 4 days by TLC based direct bioautography assay. Type of assay: functional. In a few lines: as §1
For assay [5], the system named is Colletotrichum fragariae. Description: Antifungal activity against Colletotrichum fragariae assessed as size of growth inhibitory zone at concentration of 2 mM in volume of 12 ul of acetone measured after 4 days by TLC based direct bioautography assay. Type of assay: functional. In a few lines:
as §1

For assay [6], the system named is Colletotrichum fragariae. Nature of the assay: Antifungal activity against Colletotrichum fragariae assessed as size of growth inhibitory zone at concentration of 2 mM in volume of 10 ul of acetone measured after 4 days by TLC based direct bioautography assay. The class given is functional. In a few lines:
as §1

Assay [7] deals with Colletotrichum acutatum. Nature of the assay: Antifungal activity against Colletotrichum acutatum assessed as size of growth inhibitory zone at concentration of 2 mM in volume of 4 ul of acetone measured after 4 days by TLC based direct bioautography assay. Type of assay: functional. In a few lines:
as §1

Assay [8] deals with Colletotrichum fragariae. Nature of the assay: Antifungal activity against Colletotrichum fragariae assessed as size of growth inhibitory zone at concentration of 2 mM in volume of 8 ul of acetone measured after 4 days by TLC based direct bioautography assay. Type of assay: functional. Summed up:
as §1

Assay [9] relates to Colletotrichum fragariae. Description: Antifungal activity against Colletotrichum fragariae assessed as size of growth inhibitory zone at concentration of 2 mM in volume of 6 ul of acetone measured after 4 days by TLC based direct bioautography assay. Type of assay: functional. Summed up:
as §1

For assay [10], the system named is Colletotrichum fragariae. Nature of the assay: Antifungal activity against Colletotrichum fragariae assessed as size of growth inhibitory zone at concentration of 2 mM in volume of 2 ul of acetone measured after 4 days by TLC based direct bioautography assay. The class given is functional. In a few lines:
as §1

The test system of assay [11] is Colletotrichum acutatum. Description: Antifungal activity against Colletotrichum acutatum assessed as size of growth inhibitory zone at concentration of 2 mM in volume of 12 ul of acetone measured after 4 days by TLC based direct bioautography assay. The class given is functional. Summed up: as §1
In assay [12] the test system is Colletotrichum acutatum. Nature of the assay: Antifungal activity against Colletotrichum acutatum assessed as size of growth inhibitory zone at concentration of 2 mM in volume of 10 ul of acetone measured after 4 days by TLC based direct bioautography assay. Type of assay: functional. In a few lines:
as §1

The subject of assay [13] is Colletotrichum acutatum. Nature of the assay: Antifungal activity against Colletotrichum acutatum assessed as size of growth inhibitory zone at concentration of 2 mM in volume of 8 ul of acetone measured after 4 days by TLC based direct bioautography assay. Type of assay: functional. Summed up:
as §1

Assay [14] concerns Colletotrichum acutatum. Description: Antifungal activity against Colletotrichum acutatum assessed as size of growth inhibitory zone at concentration of 2 mM in volume of 6 ul of acetone measured after 4 days by TLC based direct bioautography assay. Type of assay: functional. Summed up:
as §1

Assay [15] concerns Colletotrichum acutatum. Nature of the assay: Antifungal activity against Colletotrichum acutatum assessed as size of growth inhibitory zone at concentration of 2 mM in volume of 2 ul of acetone measured after 4 days by TLC based direct bioautography assay. The class given is functional. In a few lines: as §1
For assay [16], the system named is Colletotrichum gloeosporioides. Nature of the assay: Antifungal activity against Colletotrichum gloeosporioides assessed as size of growth inhibitory zone at concentration of 2 mM in volume of 4 ul of acetone measured after 4 days by TLC based direct bioautography assay. The class given is functional. Summed up: as §1
For assay [17], the system named is Colletotrichum fragariae. Nature of the assay: Antifungal activity against Colletotrichum fragariae assessed as size of growth inhibitory zone at concentration of 2 mM in volume of 4 ul of acetone measured after 4 days by TLC based direct bioautography assay. The class given is functional. Summed up: as §1
The next assay has as its system Fusarium oxysporum. Description: Antifungal activity against Fusarium oxysporum assessed as growth inhibition at 0.3 to 30 uM after 72 hr by 96-well microdilution broth assay. The class given is functional, organism-based. In a few lines:
(§2)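 96-well microdilution broth dose–response. Final treatment concentrations were 0.3, 3.0 and 30.0 µM, alongside an azoxystrobin fungicide standard. Plates were lidded and incubated in a growth chamber, and growth was read as absorbance at 620 nm. Each concentration was run in duplicate, with three independent experiments. Results are reported as mean growth inhibition with standard errors for each fungus and dose.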
For orientation: Dilution methods test growth across graded concentrations, often in twofold steps.

Another assay concerns Phomopsis obscurans. Description: Antifungal activity against Phomopsis obscurans assessed as growth inhibition at 0.3 to 30 uM after 72 hr by 96-well microdilution broth assay. Type of assay: functional, organism-based. Conditions: Paraphomopsis obscurans. In a few lines:
as §2

Assay [18] concerns Colletotrichum gloeosporioides. Description: Antifungal activity against Colletotrichum gloeosporioides assessed as growth inhibition at 0.3 to 30 uM after 72 hr by 96-well microdilution broth assay. Type of assay: functional, organism-based. Summed up:
as §2

Assay [19] has as its system Colletotrichum fragariae. Nature of the assay: Antifungal activity against Colletotrichum fragariae assessed as growth inhibition at 0.3 to 30 uM after 72 hr by 96-well microdilution broth assay. Type of assay: functional, organism-based. Summed up: as §2
Assay [20] deals with Colletotrichum acutatum. Nature of the assay: Antifungal activity against Colletotrichum acutatum assessed as growth inhibition at 0.3 to 30 uM after 72 hr by 96-well microdilution broth assay. The class given is functional, organism-based. In a few lines:
as §2

For assay [21], the system named is Botrytis cinerea. Nature of the assay: Antifungal activity against Botryotinia fuckeliana assessed as growth inhibition at 3.0 uM after 72 hr by 96-well microdilution broth assay. Type of assay: functional. The note with it: read-out: GI. In a few lines:
as §2

The test system of assay [22] is Botrytis cinerea. Nature of the assay: Antifungal activity against Botryotinia fuckeliana assessed as growth inhibition at 0.3 uM after 72 hr by 96-well microdilution broth assay. Type of assay: functional. Conditions: read-out: GI. Summed up:
as §2

Assay [23] has as its system Colletotrichum gloeosporioides. Nature of the assay: Antifungal activity against Colletotrichum gloeosporioides assessed as size of growth inhibitory zone at concentration of 2 mM in volume of 12 ul of acetone measured after 4 days by TLC based direct bioautography assay. The class given is functional. In a few lines:
as §1

Assay [24] has as its system Colletotrichum gloeosporioides. Description: Antifungal activity against Colletotrichum gloeosporioides assessed as diffuse inhibitory zone at concentration of 2 mM in volume of 2 ul of EtOH measured after 4 days by TLC based direct bioautography assay. The class given is functional, organism-based. In a few lines:
(§3)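 Direct TLC bioautography on silica plates against Colletotrichum species. Technical-grade fungicide standards (without formulation) were spotted at 2 µL of 2 mM in 95% ethanol. Inhibitory zone size was read 4 days after treatment. Diffuse zones were taken to mark suppressive activity. Values are means and standard deviations of zone size, with means separated by ANOVA and Fisher's protected LSD (P = 0.05).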

The test system of assay [25] is Colletotrichum fragariae. Description: Antifungal activity against Colletotrichum fragariae assessed as size of growth inhibitory zone at concentration of 2 mM in volume of 2 ul of EtOH measured after 4 days by TLC based direct bioautography assay. Type of assay: functional. In a few lines: as §3
For assay [26], the system named is Colletotrichum acutatum. Nature of the assay: Antifungal activity against Colletotrichum acutatum assessed as diffuse inhibitory zone at concentration of 2 mM in volume of 2 ul of EtOH measured after 4 days by TLC based direct bioautography assay. Type of assay: functional, organism-based. In a few lines:
as §3

Assay [27] has as its system Colletotrichum gloeosporioides. Description: Antifungal activity against Colletotrichum gloeosporioides assessed as size of growth inhibitory zone at concentration of 2 mM in volume of 2 ul of EtOH measured after 4 days by TLC based direct bioautography assay. The class given is functional. Summed up:
as §3

Assay [28] relates to Colletotrichum acutatum. Nature of the assay: Antifungal activity against Colletotrichum acutatum assessed as size of growth inhibitory zone at concentration of 2 mM in volume of 2 ul of EtOH measured after 4 days by TLC based direct bioautography assay. Type of assay: functional. In a few lines: as §3
In assay [29] the test system is Botrytis cinerea. Nature of the assay: Antifungal activity against Botryotinia fuckeliana assessed as growth inhibition at 30 uM by 96-well microdilution broth assay. The class given is functional. The note with it: read-out: GI. Summed up: as §2

Structures are written as SMILES. Calls of active or inactive are those of the source. The calls are words filed in the database; no cut-off is given here.

In the case of `CC(C)=CCC[C@](C)(O)[C@@H]1CC=C(C)CC1` (relative stereo) [LEVOMENOL], the Activity is listed as 9 mm in assay [1]; 8 mm in [2]; 7.5 mm in assay [3]; 5 mm in [4]; 11.5 mm with Colletotrichum fragariae [5]; 9.5 mm in the assay with Colletotrichum fragariae [6]. Further, the Activity with Colletotrichum acutatum [7] turned out to be 8 mm; in the assay on Colletotrichum fragariae [8], 8 mm; in the assay with Colletotrichum fragariae [9] it was 7 mm; in the assay on Colletotrichum fragariae [10] it was 5 mm; in the assay on Colletotrichum acutatum [11] it was 11 mm; with Colletotrichum acutatum [12], 9.5 mm. Besides, the Activity in the assay on Colletotrichum acutatum [13] came to 7.5 mm; in the assay with Colletotrichum acutatum [14] it was 7.5 mm; in the assay on Colletotrichum acutatum [15], 5.5 mm; in assay [16], 5.5 mm; with Colletotrichum fragariae [17], 6.5 mm; in assay [23], 11.5 mm. Moreover, the “growth inhibition (GI)” value (in the assay with Fusarium oxysporum; in the assay on Phomopsis obscurans; in [18]; in the assay with Colletotrichum fragariae [19]; in the assay with Colletotrichum acutatum [20]) was “inactive” each time. Also, the inhibition of growth at 3 µM in the assay on Botrytis cinerea [21] stood at 47.3%. Also, the inhibition of growth at 0.3 µM in the assay with Botrytis cinerea [22] was 46.5%.
Regarding `CO/C=C(/C(=O)OC)c1ccccc1Oc1cc(Oc2ccccc2C#N)ncn1` [AZOXYSTROBIN], the inhibition entry (in [24]; in the assay on Colletotrichum acutatum [26]) was “Active” in each case. Also, the Activity in the assay with Colletotrichum fragariae [25] is recorded as 23 mm.
As to `CCCCNC(=O)n1c(NC(=O)OC)nc2ccccc21` [BENOMYL], the inhibition entry (in assay [24]; in the assay on Colletotrichum acutatum [26]) was “Active” throughout. In the assay with Colletotrichum fragariae [25], the Activity came to 21.3 mm.
For the compound `C=C1CCC[C@]2(C)CC[C@@H](C(C)(C)O)C[C@@H]12` [BETA-EUDESMOL], the Activity (in the assay with Colletotrichum acutatum [7]; in assay [16]; with Colletotrichum fragariae [17]) was 0 mm in each case.
As for `C=C1C=CC(C(C)C)CC1` (stereo not drawn) [BETA-PHELLANDRENE], the Activity (in the assay with Colletotrichum acutatum [7]; in assay [16]; in the assay on Colletotrichum fragariae [17]) was 0 mm in each case.
Consider `C=C1CCC2CC1C2(C)C` (stereo not drawn) [BETA-PINENE], for which the Activity (in the assay on Colletotrichum acutatum [7]; in [16]; in the assay on Colletotrichum fragariae [17]) was 0 mm each time.
For the compound `O=C1C2CC=CCC2C(=O)N1SC(Cl)(Cl)Cl` (stereo not given) [CAPTAN], the Activity is listed as 18.9 mm in assay [27], 15 mm in the assay on Colletotrichum fragariae [25] and 11.5 mm with Colletotrichum acutatum [28].
For the compound `Cc1ccc(C(C)C)cc1O` [CARVACROL], the inhibition of growth at 30 µM with Botrytis cinerea [29] amounted to 36.9%.
Turning to `Cc1cc(C2CC2)nc(Nc2ccccc2)n1` [CYPRODINIL], the inhibition result (in [24]; with Colletotrichum acutatum [26]) was “Active” each time. In addition, the Activity with Colletotrichum fragariae [25] came to 23 mm.
Turning to `CCCCCCCCCCCCCCCC(=O)O` [PALMITIC ACID], the Activity (with Colletotrichum acutatum [7]; in assay [16]; in the assay with Colletotrichum fragariae [17]) was 0 mm in each case.

(Values after ChEMBL document CHEMBL3044643, “Chemical composition and antifungal activity of Arnica longifolia, Aster hesperius, and Chrysothamnus nauseosus essential oils” (2007).)
